The source of these data is ChEMBL document CHEMBL5532699, “Design, docking optimization, and evaluation of biotin-PEG4-1,8-naphthalimide as a potent and safe antitumor agent with dual targeting of ferroptosis and DNA” (RSC Med Chem, 2024).

pIC50: −log10 of the molar value. A value given as a limit tells only on which side of the number the result lay.

The IC50 is the concentration that gives 50% inhibition. Read a high IC50 as a need for much substance. The pIC50 is the IC50 on a negative log10 scale, so that one unit is a factor of ten. One may read the inhibition in vivo as the share of the control response that was lost under treatment. The half-life is how long it takes for the measured level to halve.

Data set [1] can be described thus: Cytotoxicity against HUVEC cells incubated for 48 hrs by MTT assay. The class given is toxicity, cell-based. Conditions: human. In a few lines: (§1)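 Monolayer cells in DMEM with 10% FBS, penicillin and streptomycin, 37°C, 5% CO2. Exponentially growing cells were seeded in 96-well plates and exposed to compound for 48 h. MTT was then added for 4 h at 37°C. Medium was removed, formazan dissolved in DMSO, and OD read at 490 nm. Each plate had five replicate wells, and assays were repeated three times per line.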

Data set [2] concerns U-251. The data set can be described thus: Antiproliferative activity against human U-251 cells incubated for 48 hrs by MTT assay. Conditions: U-251, 48 h. The class given is functional, cell-based. A digest of the protocol: as §1
In general terms: Tetrazolium assays rely on reduction of a dye to a coloured formazan, in cell work by metabolically active cells.

Another data set relates to MDA-MB-231. Put plainly: Antiproliferative activity against human MDA-MB-231 cells incubated for 48 hrs by MTT assay. The class given is functional, cell-based. As to conditions: MDA-MB-231, 48 h. In a few lines:
as §1

Data set [3] in a line: Cytotoxicity against HK-2 cells incubated for 48 hrs by MTT assay. The class given is toxicity, cell-based. As to conditions: human. In a few lines:
as §1

In the next data set the test system is A549. The data set can be described thus: Antiproliferative activity against human A549 cells incubated for 48 hrs by MTT assay. The class given is functional, cell-based. As to conditions: A549, 48 h. In a few lines:
as §1

Data set [4] concerns U-251. The data set can be described thus: Antitumor activity against human U-251 cells xenografted in nude mouse assessed as tumor inhibition ratio at 5 mg/kg, ip administered once every two days for 21 days relative to control. The class given is functional. Conditions: U-251, 504 h, time 21 day. In a few lines: (§2)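 1×10^6 tumor cells injected s.c. into the right flank of nude mice. At mean tumor volume 60–80 mm³, animals randomized to vehicle or treatment groups (n = 6). Compound in 5% v/v DMSO/saline given i.p. every 2 days. Tumor size and weight recorded; volume = lw²/2 from length and width. Body weight tracked as the systemic toxicity index.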

The subject of data set [5] is MGC-803. Put plainly: Antitumor activity against human MGC-803 cells xenografted in nude mouse assessed as tumor inhibition ratio at 5 mg/kg, ip administered once every two days for 21 days relative to control. The class given is functional. As to conditions: MGC-803, 504 h, time 21 day. In a few lines: (§3)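 1×10^6 tumour cells were injected subcutaneously into the right flank of nude mice. At a mean tumour volume of 60–80 mm³, mice were randomised into solvent control and treated groups (n = 6). Compound in 5% v/v DMSO/saline was given i.p. every 2 days. Tumour length and width were measured, V = lw²/2, and tumour weight was recorded.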

In the next data set the test system is HCT-116. Put plainly: Antiproliferative activity against human HCT-116 cells incubated for 48 hrs by MTT assay. The class given is functional, cell-based. Conditions: HCT-116, 48 h. A digest of the protocol: as §1
For another data set, the system named is T-24. Put plainly: Antiproliferative activity against human T24 cells incubated for 48 hrs by MTT assay. The class given is functional, cell-based. Conditions: T-24, 48 h. A digest of the protocol: as §1
Data set [6] in a line: Toxicity in nude mouse xenografted with human U-251 cells assessed as decrease in animal movement at 25 mg/kg, ip administered once every two days for 21 days. The class given is organism-based. Conditions: in vivo, 504 h, time 21 day. In a few lines: as §2
Data set [7] has as its system U-251. The data set can be described thus: Antitumor activity against human U-251 cells xenografted in nude mouse assessed as tumor inhibition ratio at 25 mg/kg, ip administered once every two days for 21 days relative to control. The class given is functional. As to conditions: U-251, 504 h, time 21 day. A digest of the protocol: as §2
Data set [8] can be described thus: Toxicity in nude mouse xenografted with human U-251 cells assessed as decrease in body weight at 25 mg/kg, ip administered once every two days for 21 days. The class given is organism-based. Conditions: in vivo, 504 h, time 21 day. In a few lines: as §2
A general note: Xenograft models place foreign cells or tissue in a host animal.

A short description of data set [9]: Toxicity in nude mouse xenografted with human MGC-803 cells assessed as pathological changes in heart at 5 mg/kg, ip administered once every two days for 21 days by H and E staining based analysis. The class given is organism-based. Conditions: in vivo, 504 h, time 21 day. A digest of the protocol: (§4)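 Major organs from MGC-803 xenograft nude mice (i.p. dosing in 5% DMSO/saline every 2 days, n = 6) were stained with haematoxylin-eosin and examined at 200×.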

Data set [10] can be described thus: Metabolic stability in male CD-1 mouse liver microsomes assessed as half life at 2 uM incubated for 60 min in the presence of NADPH by LC-MS/MS analysis. The class given is ADME, Microsome. A digest of the protocol:
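Male CD-1 mouse liver microsomes at 0.5 mg/mL final in 100 mM phosphate buffer, pH 7.4. Mixture was preincubated with 1 mM NADPH (PBS only for the negative control) for 10 min at 37°C. Reaction was started with test compound at 2 µM final. Aliquots were taken at 0.5, 15, 30, 45 and 60 min into cold methanol with internal standard, centrifuged, and the supernatant analysed by LC-MS/MS.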
Background: Liver microsomes are a subcellular fraction often used to study metabolism.

Data set [11] has as its system MGC-803. The data set can be described thus: Antiproliferative activity against human MGC-803 cells incubated for 48 hrs by MTT assay. The class given is functional, cell-based. As to conditions: MGC-803, 48 h. A digest of the protocol: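 Cells kept as monolayers in DMEM with 10% FBS, streptomycin and penicillin, 37°C, 5% CO₂. Exponentially growing cells seeded in 96-well plates, exposed 48 h, then MTT (10 mg/mL stock) for 4 h at 37°C. Medium removed, formazan dissolved in DMSO, OD read at 490 nm. Five wells per condition; each cell line run three times.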

The nature of data set [12]: Toxicity in nude mouse xenografted with human MGC-803 cells assessed as pathological changes in liver at 5 mg/kg, ip administered once every two days for 21 days by H and E staining based analysis. Conditions: in vivo, 504 h, time 21 day. The class given is organism-based. In a few lines: as §4
Data set [13] in a line: Toxicity in nude mouse xenografted with human U-251 cells assessed as decrease in body weight at 10 mg/kg, ip administered once every two days for 21 days. The class given is organism-based. As to conditions: in vivo, 504 h, time 21 day. A digest of the protocol:
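Subcutaneous xenograft in nude mice (1×10^6 cells, right flank). At 60–80 mm³, mice were randomised (n = 6 per group) to solvent control or treatment. Compound in 5% v/v DMSO/saline was given i.p. once every 2 days. Body weight was recorded as the indicator of systemic toxicity.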

Data set [14] in a line: Toxicity in nude mouse xenografted with human MGC-803 cells assessed as pathological changes in lung at 5 mg/kg, ip administered once every two days for 21 days by H and E staining based analysis. Conditions: in vivo, 504 h, time 21 day. The class given is organism-based. A digest of the protocol:
as §4

The test system of data set [15] is U-251. The data set can be described thus: Antitumor activity against human U-251 cells xenografted in nude mouse assessed as tumor inhibition ratio at 10 mg/kg, ip administered once every two days for 21 days relative to control. The class given is functional. Conditions: U-251, 504 h, time 21 day. A digest of the protocol: as §3
Data set [16] in a line: Toxicity in nude mouse xenografted with human MGC-803 cells assessed as pathological changes in spleen at 5 mg/kg, ip administered once every two days for 21 days by H and E staining based analysis. The class given is organism-based. Conditions: in vivo, 504 h, time 21 day. In a few lines:
as §4

Data set [17] is described as follows: Toxicity in nude mouse xenografted with human U-251 cells assessed as decrease in animal movement at 10 mg/kg, ip administered once every two days for 21 days. The class given is organism-based. As to conditions: in vivo, 504 h, time 21 day.

For the compound `CN(C)CCN1C(=O)c2cccc3cc(N)cc(c23)C1=O` [AMONAFIDE], the half-inhibitory concentration (IC50) at 48 h in data set [1] worked out at 21.9 µM; in data set [3], 27.2 µM. For the same compound, the pIC50 in the data set on U-251 [2] was under 4.30; with MDA-MB-231, 4.68; in the data set with A549, 4.91; in the data set on HCT-116 it was 4.59; in the data set on T-24, 5.10. The inhibition in vivo at 5 mg/kg stood at 35.4% in the data set with U-251 [4] and 42.2% with MGC-803 [5].

On to `Cn1nnc2c(C(N)=O)ncn2c1=O` [TEMOZOLOMIDE], for which the pIC50 with U-251 [2] is under 4.30. The Activity result in data set [6] and in [8] was “Toxic” each time. Further, in the data set with U-251 [7], the inhibition in vivo at 25 mg/kg is 74.2%.

For the compound `CN(C)CCN1C(=O)c2cccc3c(N4CCNCC4)ccc(c23)C1=O`, the Activity result is “Non-Toxic” in data set [9]; “Non-Toxic” in data set [12]; “Toxic” in data set [13]; “Non-Toxic” in data set [14]; “Non-Toxic” in data set [16]; “Toxic” in [17]. Also, the results for the IC50 at 48 h in [1] and in [3] were 1.99 µM and 6.38 µM, respectively. For the same compound, the pIC50 in the data set with U-251 [2] is 4.98; in the data set on MGC-803 [11], 5.76; with MDA-MB-231 it was 6.02; with A549 it was 4.87; in the data set with HCT-116, 5.15; in the data set with T-24, 5.23. For the same compound, the half-life at 2 µM in data set [10] was over 185 min. In addition, the inhibition in vivo at 10 mg/kg in the data set on U-251 [15] came to 71.5%. For the same compound, the inhibition in vivo at 5 mg/kg in the data set with MGC-803 [5] is 40.3%.

`CN(C)CCN1C(=O)c2cccc3cc([N+](=O)[O-])cc(c23)C1=O` [MITONAFIDE]: the values for the IC50 at 48 h in data set [1] and in data set [3] were 5.9 µM and 2.13 µM, respectively. The pIC50 with U-251 [2] was 5.01; with MDA-MB-231 it was 5.12; in the data set on A549, 5.44; with HCT-116, 4.91.
